Measurements published in PMC12122681 (Nature Communications, 2025).
Each block holds one molecule with its values, some of them ahead of it.

Key:
fungal IPC synthase = conditions: in words; cited from earlier work
[1] = target: His-tagged Aur1-Kei1 complex with Aur1 H157Y (S. cerevisiae) (UniProt P36107); assay: MST
[2] = target: the F158Y and A240C mutations (Aur1-Kei1 mutant complexes); assay: MST
[3] = target: His-tagged S. cerevisiae IPC synthase complex (Aur1-Kei1), wild type (S. cerevisiae) (UniProt P36107); assay: MST
[4] = system: unpurified membrane-embedded IPC synthase; conditions: cited from earlier work
Aur1-Kei1 complex = assay: Thermal shift assay; assay type: binding, Saccharomyces cerevisiae; conditions: 10 µM PI or 10 µM C6-ceramide, 1 h at 4 °C, 5% DMSO; compared to the control
Procedure, shortened: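 nanoDSF on 0.1 mg/mL purified complex in 25 mM HEPES pH 7.5, 150 mM NaCl, 0.01% LMNG. Protein was held 1 h at 4 °C with final 10 µM PI or 10 µM C6-ceramide in 5% DMSO. Intrinsic fluorescence at 330 and 350 nm was read from 35 to 95 °C at […]. Tm was taken from the first-derivative peak of Em350/Em330, averaged over three measurements.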

cryo-EM structure = target: the molecule itself; assay: cryo-EM structure
[5] = target: the molecule itself; assay: SEC + cross-linking + native gel or EMSA

Molecule: CCCCCCCCCC[C@H](C)[C@@H](O)[C@@H](C)/C=C(C)/C=C(\C)C(=O)[C@H](C)/C=C(\C)C(=O)O[C@H](CO)[C@@H](O)[C@H](O)C(=O)O [khafrefungin]
inhibition of fungal IPC synthase (fungal IPC synthase): effective inhibitors of fungal IPC synthase

fold reduction in binding affinity against the WT complex [1]: 30 fold | fold weakening of the binding affinity against the WT complex [2]: 1.5 to 2 fold | Kd [3]: 57.7 nM
Molecule: Aureobasidin A (peptide)

Molecule: ceramide
kinetic value for ceramide [4]: 3 µM | effect on protein stability (Aur1-Kei1 complex): did not enhance protein stability

Molecule: C=C1/C=C(\C)[C@H](CC)CC(=O)[C@H](C)C(=O)[C@@](O)(CO)C/C(OC)=C/[C@@H](C)C1 [rustmicin]
inhibition of fungal IPC synthase (fungal IPC synthase): effective inhibitors of fungal IPC synthase

B1: S. cerevisiae Aur1, catalytic subunit of IPC synthase (enzyme)
chain: MANPFSRWFLSERPPNCHVADLETSLDPHQTLLKVQKYKPALSDWVHYIFLGSIMLFVFITNPAPWIFKILFYCFLGTLFIIPATSQFFFNALPILTWVALYFTSSYFPDDRRPPITVKVLPAVETILYGDNLSDILATSTNSFLDILAWLPYGLFHFGAPFVVAAILFVFGPPTVLQGYAFAFGYMNLFGVIMQNVFPAAPPWYKILYGLQSANYDMHGSPGGLARIDKLLGINMYTTAFSNSSVIFGAFPSLHSGCATMEALFFCYCFPKLKPLFIAYVCWLWWSTMYLTHHYFVDLMAGSVLSYVIFQYTKYTHLPIVDTSLFCRWSYTSIEKYDISKSDPLAADSNDIESVPLSNLELDFDLNMTDEPSVSPSLFDGSTSVSRSSATSITSLGVKRA
modifications: two major bands likely correspond to the glycosylated and non-glycosylated forms (sites not given)
stoichiometry N (cryo-EM structure): 2

B2: S. cerevisiae IPC synthase complex (Aur1-Kei1 complex), wild type (complex)
chain 1: MANPFSRWFLSERPPNCHVADLETSLDPHQTLLKVQKYKPALSDWVHYIFLGSIMLFVFITNPAPWIFKILFYCFLGTLFIIPATSQFFFNALPILTWVALYFTSSYFPDDRRPPITVKVLPAVETILYGDNLSDILATSTNSFLDILAWLPYGLFHFGAPFVVAAILFVFGPPTVLQGYAFAFGYMNLFGVIMQNVFPAAPPWYKILYGLQSANYDMHGSPGGLARIDKLLGINMYTTAFSNSSVIFGAFPSLHSGCATMEALFFCYCFPKLKPLFIAYVCWLWWSTMYLTHHYFVDLMAGSVLSYVIFQYTKYTHLPIVDTSLFCRWSYTSIEKYDISKSDPLAADSNDIESVPLSNLELDFDLNMTDEPSVSPSLFDGSTSVSRSSATSITSLGVKRA
chain 2: MRSSLLTLPKSFLGFMPLYLAVEIVLGISILNKCSGAYGILALFTGHPLDFMQWIAYLWSVFTLIVFSQGLYLIHKPNLLVFSQICVLYTIDTISTCFFTLWFTTQWFTLEDTANIDGNNALQSNPISTGKLTERGIDISKQSATESYEYTMTILITLVSLIFRFYFNFILASFVQELLHHPKYLVDRDDVEQNLKNKPIWKRLWAKSQKGCYKLCKNLLE
modifications: two major bands likely correspond to the glycosylated and non-glycosylated forms (sites not given)
stoichiometry N [5]: 2
